Reference: ChEMBL document CHEMBL2412956, “Synthesis and biological activity evaluation of 5-pyrazoline substituted 4-thiazolidinones” (Eur J Med Chem, 2013)

Key:
Influenza A virus [1] = test: Antiviral activity against Influenza A virus (A/Perth/16/2009(H3N2)) infected in MDCK cells assessed as inhibition of virus-induced cytopathic effect by cell-based neutral red uptake assay; format: functional, organism-based
[2] = (§1) Cytotoxicity against MDCK cells; format: cell-based, Canis lupus familiaris; conditions: dog, MDCK cells
Summary of the method: (§2)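 Cytotoxicity was measured in uninfected wells run alongside the antiviral plates, across eight half-log dilutions in MEM. Cells were stained with neutral red, and the extracted dye was read at 540 nm. CC₅₀, the concentration giving 50% cytotoxicity, was obtained by regression, and values are reported in μM.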

Influenza A virus [3] = test: Antiviral activity against Influenza A virus (A/duck/Minnesota/1525/1981(H5N1)) infected in MDCK cells assessed as inhibition of virus-induced cytopathic effect by cell-based neutral red uptake assay; format: functional, organism-based
Influenza A virus [4] = test: Antiviral activity against Influenza A virus (A/California/07/2009(H1N1)) infected in MDCK cells assessed as inhibition of virus-induced cytopathic effect by cell-based neutral red uptake assay; format: functional, organism-based
[5] = Selectivity index, ratio of CC50 for MDCK cells to EC50 for Influenza A virus (A/duck/Minnesota/1525/1981(H5N1)); format: toxicity, cell-based; conditions: dog, read-out: Ratio CC50/EC50
HOP-92 = test: Cytotoxicity against human HOP92 cells assessed as cell growth at 10 uM after 48 hrs by SRB assay relative to control; format: functional; conditions: HOP-92, 48 h, read-out: Activity
Summary of the method: (§3)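 This was the NCI primary screen, with compound added once at 10⁻⁵ M and cultures incubated for 48 h. The endpoint was sulforhodamine B protein staining. Results are expressed as percent growth of treated cells relative to untreated control cells.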

[6] = Antiviral activity against SARS coronavirus Urbani infected in MDCK cells assessed as inhibition of virus-induced cytopathic effect by cell-based neutral red uptake assay; format: functional; conditions: Severe acute respiratory syndrome-related coronavirus
[7] = Selectivity index, ratio of CC50 for MDCK cells to EC50 for Influenza A virus (A/Perth/16/2009(H3N2)); format: toxicity, cell-based; conditions: dog, read-out: Ratio CC50/EC50
Influenza B virus = test: Antiviral activity against Influenza B virus (B/Florida/4/2006) infected in MDCK cells assessed as inhibition of virus-induced cytopathic effect by cell-based neutral red uptake assay; format: functional; conditions: B/Florida/4/2006, MDCK
[8] = Selectivity index, ratio of CC50 for MDCK cells to EC50 for Influenza A virus (A/California/07/2009(H1N1)); format: toxicity, cell-based; conditions: dog, read-out: Ratio CC50/EC50
[9] = Selectivity index, ratio of CC50 for MDCK cells to EC50 for Influenza B virus (B/Florida/4/2006); format: toxicity, cell-based; conditions: dog, read-out: Ratio CC50/EC50
[10] = Selectivity index, ratio of CC50 for MDCK cells to EC50 for SARS coronavirus Urbani; format: toxicity, cell-based; conditions: dog, read-out: Ratio CC50/EC50
MDCK = test: as §1; format: cell-based, Canis lupus familiaris; conditions: dog, mdck; summary of the method: as §2
UO-31 = test: Cytotoxicity against human UO31 cells assessed as cell growth at 10 uM after 48 hrs by SRB assay relative to control; format: functional; conditions: UO-31, 48 h, read-out: Activity
Summary of the method: (§4)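 Single-dose NCI screen: compound at 10⁻⁵ M added to tumor cell cultures and incubated for 48 h. The SRB protein-binding dye end point was read spectrophotometrically. Results are percent growth of treated cells relative to untreated controls.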

[11] = tested on: Trypanosoma brucei brucei; test: Antitrypanosomal activity against bloodstream form of Trypanosoma brucei brucei 90-13 assessed as parasite growth inhibition after 72 hrs by resazurin-based fluorescence assay; format: functional, organism-based; conditions: 90-13, 72 h
Summary of the method: (§5)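 Bloodstream forms of strain 90-13 or Feo were grown in HMI9 with 10% FCS at 37 °C under 5% CO₂. Log-phase parasites were seeded at 10⁵ cells/ml and exposed for 72 h to 10–0.625 μg/ml drug from DMSO stocks, with DMSO as control. Resazurin was added at 45 μM final, and fluorescence was read 4 h later. IC₅₀ was taken from the dose–response curve as the mean of three independent experiments.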

[12] = tested on: Trypanosoma brucei gambiense; test: Antitrypanosomal activity against bloodstream form of Trypanosoma brucei gambiense Feo assessed as parasite growth inhibition after 72 hrs by resazurin-based fluorescence assay; format: functional, organism-based; summary of the method: as §5
CCRF-CEM = test: Cytotoxicity against human CCRF-CEM cells assessed as cell growth at 10 uM after 48 hrs by SRB assay relative to control; format: functional; conditions: read-out: Activity; summary of the method: as §3
T47D = test: Cytotoxicity against human T47D cells assessed as cell growth at 10 uM after 48 hrs by SRB assay relative to control; format: functional; conditions: read-out: Activity; summary of the method: as §4
K562 = test: Cytotoxicity against human K562 cells assessed as cell growth at 10 uM after 48 hrs by SRB assay relative to control; format: functional; conditions: K562, 48 h, read-out: Activity; summary of the method: as §3
Trypanosoma cruzi = test: Antitrypanosomal activity against […] form of Trypanosoma cruzi Y infected in monkey […] cells assessed as parasite growth inhibition after 15 hrs by trypan blue staining-based hemocytometric analysis; format: functional, organism-based

| Compound | EC50 (Influenza A virus [1]) [µM] | EC50 (Influenza A virus [3]) [µM] | EC50 (Influenza A virus [4]) [µM] | selectivity ratio [5] | EC50 [6] [µM] | EC50 (Influenza B virus) [µM] | selectivity ratio [8] | selectivity ratio [9] | CC50 (MDCK) [µM] | further results |
| --- | --- | --- | --- | --- | --- | --- | --- | --- | --- | --- |
| NC(=O)c1ncn([C@@H]2O[C@H](CO)[C@@H](O)[C@H]2O)n1 [RIBAVIRIN] | 18.4 | 18.4 | 23.8 | – | – | – | – | – | – | CC50 [2]: > 324 µM |
| O=C1NC(=O)C(N2N=C(c3ccc4ccccc4c3)CC2c2ccc(Cl)cc2)S1 (configuration not stated) | 2.84 | 5.21 | 4.27 | 1.2 | > 23.2 | 3.08 | 1 | 1.6 | – | growth at 10 µM (HOP-92): 74.9%; selectivity ratio [7]: 1 |
| COc1ccc(C2CC(c3ccc4ccccc4c3)=NN2C2SC(=O)N(CN3CCCCC3)C2=O)cc1 (configuration not stated) | – | – | – | – | – | – | – | – | – | growth at 10 µM (HOP-92): 69.5% |
| COc1ccc(C2CC(c3ccc4ccccc4c3)=NN2C2SC(=O)N(CN3CCN(Cc4ccccc4)CC3)C2=O)cc1 (configuration not stated) | > 6.6 | > 24.8 | 13.7 | – | 21.5 | 57.8 | 1.1 | 1 | 6.6 | selectivity ratio [10]: 1.6; growth at 10 µM (UO-31): 74.5% |
| COc1ccc(NC(=O)CN2C(=O)SC(N3N=C(c4ccc5ccccc5c4)CC3c3ccc(Cl)cc3)C2=O)cc1 (configuration not stated) | 18.8 | 179 | 120 | 1.5 | > 342 | 95.7 | 1.5 | 1.4 | > 25.6 | selectivity ratio [7]: 1.3; IC50 [11]: 11.3 µM; IC50 [12]: 6.1 µM |
| COc1ccc(NC(=O)CN2C(=O)S/C(=C\C(=O)N3N=C(c4ccc5ccccc5c4)CC3c3ccc(OC)cc3)C2=O)cc1 (configuration not stated) | – | – | – | – | – | – | – | – | – | growth at 10 µM (CCRF-CEM): 74.7% |
| COc1ccc(C2CC(c3ccc4ccccc4c3)=NN2C2SC(=O)N(CN3CCN(C(C)=O)CC3)C2=O)cc1 (configuration not stated) | – | – | – | – | – | – | – | – | – | growth at 10 µM (UO-31): 82.2% |
| COc1ccc(C2CC(c3ccc4ccccc4c3)=NN2C2SC(=O)N(CC(=O)Nc3ccc(C)cc3)C2=O)cc1 (configuration not stated) | 53.1 | 21.8 | 142 | > 16.3 | > 313 | 79.7 | 1.6 | 2.1 | > 74.4 | selectivity ratio [7]: 1.4; growth at 10 µM (UO-31): 76.6% |
| N=C(N)c1ccc(OCCCCCOc2ccc(C(=N)N)cc2)cc1 [PENTAMIDINE] | – | – | – | – | – | – | – | – | – | IC50 [12]: 0.0053 µM |
| COc1ccc(C2CC(c3ccc4ccccc4c3)=NN2C(=O)/C=C2\SC(=O)NC2=O)cc1 (configuration not stated) | – | – | – | – | – | – | – | – | – | growth at 10 µM (T47D): 78.7% |
| CCN1CCN(CN2C(=O)SC(N3N=C(c4ccc5ccccc5c4)CC3c3ccc(Cl)cc3)C2=O)CC1 (configuration not stated) | > 2.37 | 4.38 | 4.01 | 1.4 | > 16.8 | 4.01 | 1.1 | 2.1 | 2.37 | – |
| CC(=O)N1CCN(CN2C(=O)SC(N3N=C(c4ccc5ccccc5c4)CC3c3ccc(Cl)cc3)C2=O)CC1 (configuration not stated) | – | – | – | – | – | – | – | – | – | growth at 10 µM (K562): 76.4% |
| CCC1SC(N/N=C\CSc2ccccc2)=NC1=O (configuration not stated) | – | – | – | – | – | – | – | – | – | IC50 (Trypanosoma cruzi): 0.3 µM |
| Cc1ccc(NC(=O)CN2C(=O)SC(N3N=C(c4ccc5ccccc5c4)CC3c3ccc(Cl)cc3)C2=O)cc1 (configuration not stated) | > 13.3 | 51 | 54.5 | 1.1 | > 351 | 35.1 | 1.3 | 1.3 | > 13.3 | IC50 [11]: 5.43 µM; IC50 [12]: 2.53 µM |
| COc1ccc(C2CC(c3ccc4ccccc4c3)=NN2C2SC(=O)NC2=O)cc1 (configuration not stated) | 4.31 | 7.9 | 9.82 | 1.6 | > 23.5 | 4.55 | 1.1 | 1.8 | 6.23 | selectivity ratio [7]: 1.4; IC50 [11]: 13.9 µM; growth at 10 µM (UO-31): 77.5%; IC50 [12]: 6.66 µM |
